From ChEMBL document CHEMBL4715794, “Design, Synthesis, and Biological Evaluation of Novel Cyclic Adenosine-Inosine Monophosphate (cAIMP) Analogs That Activate Stimulator of Interferon Genes (STING)” (J Med Chem, 2016)
The source made the active and inactive calls. The rule behind the calls is not given here.

Experiments:
[1] = target: T1, Stimulator of interferon genes protein (Homo sapiens, UniProt Q86WV6); assay: Activation of STING in human blood assessed as induction of type I IFNs incubated for 18 to 20 hrs by QUANTI-Blue assay; format: tissue-based
[2] = target: T2, Stimulator of interferon genes protein (Mus musculus, UniProt Q3TBT3); assay: Activation of STING in mouse RAW-Lucia ISG cells assessed as induction of type I IFNs stimulation by measuring induction of IRF pathway incubated for 48 hrs by luciferase reporter gene assay; format: cell-based
T2 sequence (Q3TBT3 whole entry): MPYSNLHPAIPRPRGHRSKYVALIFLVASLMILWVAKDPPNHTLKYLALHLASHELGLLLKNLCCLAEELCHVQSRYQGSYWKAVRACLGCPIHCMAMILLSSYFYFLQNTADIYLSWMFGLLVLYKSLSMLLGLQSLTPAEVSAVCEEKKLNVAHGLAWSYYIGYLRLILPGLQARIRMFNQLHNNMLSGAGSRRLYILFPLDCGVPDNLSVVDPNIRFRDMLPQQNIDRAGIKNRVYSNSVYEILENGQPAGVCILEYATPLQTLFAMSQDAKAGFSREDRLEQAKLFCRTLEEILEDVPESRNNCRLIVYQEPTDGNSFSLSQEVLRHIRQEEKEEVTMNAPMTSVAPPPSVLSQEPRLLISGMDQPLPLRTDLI
In short: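 Cells (~100,000/well) stimulated 48 h at 37 °C, 5% CO2, with saline vehicle or compound in saline at seven concentrations. Luciferase reporter read with Quanti-Luc. EC50 from log(agonist) dose-response fit; mean ± SD of three independent experiments.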

[3] = target: T3, Stimulator of interferon genes protein (Mus musculus) (UniProt Q3TBT3); assay: Activation of STING in mouse RAW-Lucia ISG cells assessed as induction of type I IFNs stimulation by measuring induction of IRF pathway incubated for 48 hrs by luciferase reporter gene assay relative to 2',3'-cGAMP; format: cell-based; details: filed as activator
T3 sequence (whole entry): T2 sequence (Q3TBT3 whole entry)
In short: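 RAW-Lucia ISG cells (~100,000/well), 48 h at 37 °C, 5% CO2, compound in saline at seven concentrations, Quanti-Luc luciferase read-out. Emax taken as fitted top plateau, normalized to the 2',3'-cGAMP response in each assay; mean percentage ± SD of three independent experiments.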

[4] = target: T4, Nuclease P1 (Penicillium citrinum, UniProt P24289); assay: Stability in presence of nuclease P1 assessed as parent compound remaining level at 7 ug incubated for 2 hrs by HPLC analysis; format: ADME; details: at 7 µg; for Stabilty: in vitro, 2 h
T4 sequence (P24289 whole entry): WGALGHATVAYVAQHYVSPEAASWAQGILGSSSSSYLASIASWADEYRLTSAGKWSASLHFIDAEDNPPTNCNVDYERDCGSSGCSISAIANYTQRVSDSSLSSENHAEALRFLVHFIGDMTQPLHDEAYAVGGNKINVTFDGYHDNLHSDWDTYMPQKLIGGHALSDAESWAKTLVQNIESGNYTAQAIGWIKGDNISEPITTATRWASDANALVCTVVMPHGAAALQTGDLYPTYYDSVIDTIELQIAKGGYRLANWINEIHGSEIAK
In short: (§1)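 7 µg CDN incubated at 37 °C with 2.5 mU NP1 in 30 mM acetate buffer, 2 mM ZnCl2, pH 5.3 (water control). Aliquots taken from 0 to 2 h, heated 100 °C for 2 min, frozen, then analysed by reverse-phase UPLC with UV detection.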

[5] = target: T1, Stimulator of interferon genes protein; assay: Activation of STING in human blood assessed as increase in IL-1 production at 10 ug/ml incubated for 18 to 20 hrs by QUANTI-Blue assay; format: tissue-based; details: filed as activator, time 18-20 hrs
In short: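 Whole blood from healthy donors, diluted 1:2 in RPMI with sodium pyruvate, incubated 18–20 h at 37 °C with CDN in saline. Supernatants assayed on HEK-Blue IL-1R reporter cells (~50,000/well, ~20 h, 37 °C), SEAP read with QUANTI-Blue. Fold induction over unstimulated; mean of fifteen donors over three experiments.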

[6] = Stability in presence of snake venom phosphodiesterase assessed as parent compound remaining level at 7 ug incubated for 2 hrs by HPLC analysis; format: ADME; details: in vitro, at 7 µg
In short: (§2)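 7 µg of each CDN incubated at 37 °C in a water bath with 21 µL of enzyme solution (160 µg snake venom phosphodiesterase in PBS with 0.6 mM MgCl2), with water as the no-enzyme control. Aliquots were taken at time points from 0 to 2 h, heated at 100 °C for 2 min, frozen, then injected onto a C18 UHPLC column with UV detection to follow the parent compound.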

[7] = test system: RAW; assay: Induction of type I IFN production in mouse RAW-Lucia ISG-KO-STING cells at 0.08 to 60 ug/ml incubated for 48 hrs by luciferase reporter gene assay; format: functional, cell-based; details: dose 0.08-60 µg/ml
[8] = (§3) Stability in presence of snake venom phosphodiesterase assessed as parent compound degradation at 7 ug incubated for 2 hrs by HPLC analysis; format: ADME; details: 2 h; in short: as §2
[9] = target: T4, Nuclease P1; assay: Stability in presence of nuclease P1 assessed as half life at 7 ug incubated for 2 hrs by HPLC analysis; format: ADME; details: nuclease P1 (isolated enzyme), dose 7 µg; in short: as §1
[10] = Stability in presence of snake venom phosphodiesterase assessed as parent compound remaining level at 7 ug incubated for >2 hrs by HPLC analysis; format: ADME; details: at 7 µg
[11] = target: T5, ENPP1 (ectonucleotide pyrophosphatase/phosphodiesterase family member 1) (Homo sapiens, UniProt P22413); assay: Stability in presence of ENPP1 ( unknown origin) assessed as half life by HPLC analysis; details: ENPP1 (isolated enzyme, unknown origin)
T5 sequence (P22413 whole entry): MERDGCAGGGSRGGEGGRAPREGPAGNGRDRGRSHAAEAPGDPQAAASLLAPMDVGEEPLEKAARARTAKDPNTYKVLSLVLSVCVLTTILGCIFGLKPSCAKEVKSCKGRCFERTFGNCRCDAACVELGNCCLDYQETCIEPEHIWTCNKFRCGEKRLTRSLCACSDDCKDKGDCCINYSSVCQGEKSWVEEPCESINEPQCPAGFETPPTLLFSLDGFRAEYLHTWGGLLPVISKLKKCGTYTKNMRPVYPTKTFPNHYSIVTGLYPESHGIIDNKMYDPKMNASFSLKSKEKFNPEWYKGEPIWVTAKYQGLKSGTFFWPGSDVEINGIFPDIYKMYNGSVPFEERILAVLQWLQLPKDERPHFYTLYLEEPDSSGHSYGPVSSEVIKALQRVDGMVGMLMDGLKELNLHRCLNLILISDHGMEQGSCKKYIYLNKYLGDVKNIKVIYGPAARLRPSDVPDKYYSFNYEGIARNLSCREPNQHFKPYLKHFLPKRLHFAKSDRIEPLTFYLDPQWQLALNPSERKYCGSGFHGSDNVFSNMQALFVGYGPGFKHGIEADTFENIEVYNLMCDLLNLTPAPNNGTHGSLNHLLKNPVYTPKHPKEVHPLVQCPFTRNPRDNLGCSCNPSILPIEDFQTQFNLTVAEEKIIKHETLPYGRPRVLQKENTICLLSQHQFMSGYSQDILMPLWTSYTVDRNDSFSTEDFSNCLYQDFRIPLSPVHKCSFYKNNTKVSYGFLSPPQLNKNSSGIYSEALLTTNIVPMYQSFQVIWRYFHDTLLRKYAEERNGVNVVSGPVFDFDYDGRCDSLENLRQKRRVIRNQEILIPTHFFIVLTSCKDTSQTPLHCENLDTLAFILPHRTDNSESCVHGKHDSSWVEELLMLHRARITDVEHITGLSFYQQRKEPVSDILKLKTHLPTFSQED

[12] = test system: snake venom phosphodiesterase; assay: as §3; format: ADME; details: snake venom phosphodiesterase, read-out: Drug degradation; in short: as §2
[13] = test system: RAW; assay: Induction of type I IFN production in mouse RAW-Lucia ISG-KO-STING cells at 0.08 to 100 ug/ml incubated for 48 hrs by luciferase reporter gene assay; format: functional, cell-based; details: dose 0.08-100 µg/ml

T1 sequence (Q86WV6 whole entry): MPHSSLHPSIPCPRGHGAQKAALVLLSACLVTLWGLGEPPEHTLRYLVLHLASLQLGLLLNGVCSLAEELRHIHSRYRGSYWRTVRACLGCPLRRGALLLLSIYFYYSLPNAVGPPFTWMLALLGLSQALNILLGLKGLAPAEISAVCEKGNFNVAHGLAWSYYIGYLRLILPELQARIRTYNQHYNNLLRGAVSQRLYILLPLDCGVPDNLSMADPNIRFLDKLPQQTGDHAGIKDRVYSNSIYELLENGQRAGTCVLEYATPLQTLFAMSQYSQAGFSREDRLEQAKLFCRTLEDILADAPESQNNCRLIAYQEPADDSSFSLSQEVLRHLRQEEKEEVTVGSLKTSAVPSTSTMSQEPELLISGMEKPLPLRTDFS

| SMILES | EC50 [1] [µM] | EC50 [2] [µM] | Emax [3] [%] | Stabilty [6] | Activity [7] | further results |
| --- | --- | --- | --- | --- | --- | --- |
| Nc1ncnc2c1ncn2[C@@H]1O[C@@H]2COP(=O)(O)O[C@H]3[C@@H](F)[C@H](n4cnc5c(O)ncnc54)O[C@@H]3COP(=O)(O)O[C@H]2[C@H]1F | 0.7 | 5.1 | 90 | Stable | inactive | Stabilty [4]: Stable; Activity [5]: Active |
| Nc1ncnc2c1ncn2[C@@H]1O[C@@H]2COP(=O)(S)O[C@H]3[C@@H](O)[C@H](n4cnc5c(O)ncnc54)O[C@@H]3COP(=O)(S)O[C@H]2[C@H]1O (stereo partly specified) | 10.6 | 4 | 115 | Stable | inactive | Stabilty [4]: Stable |
| Nc1ncnc2c1ncn2[C@@H]1O[C@@H]2COP(=O)(O)O[C@H]3[C@@H](O)[C@H](n4cnc5c(O)ncnc54)O[C@@H]3COP(=O)(O)O[C@H]2[C@H]1O | – | – | 107 | – | inactive | Stabilty [8]: Unstable; half-life at 7 ug [9]: 23.1 min |
| Nc1ncnc2c1ncn2[C@@H]1O[C@@H]2COP(=O)(S)O[C@H]3[C@@H](F)[C@H](n4cnc5c(O)ncnc54)O[C@@H]3COP(=O)(S)O[C@H]2[C@H]1F (stereo partly specified) | 0.4 | 0.6 | 104 | Stable | inactive | Stabilty [10]: Stable; Stabilty [4]: Stable; Activity [5]: Active |
| Nc1nc2c(ncn2[C@@H]2O[C@@H]3COP(=O)(O)O[C@H]4[C@@H](O)[C@H](n5cnc6c(N)ncnc65)O[C@@H]4COP(=O)(O)O[C@@H]2[C@@H]3O)c(=O)[nH]1 | – | – | – | Stable | inactive | remaining at 2 h, 7 ug ([4]; nuclease P1 (isolated enzyme), time 2 hrs, read-out: Stabilty): 83%; half-life [11]: 60 min |
| Nc1nc2c(ncn2[C@@H]2O[C@@H]3COP(=O)(O)O[C@H]4[C@@H](O)[C@H](n5cnc6c(N)ncnc65)O[C@@H]4COP(=O)(O)O[C@@H]2C3)c(=O)[nH]1 | – | – | – | – | – | half-life [11]: 60 min |
| Nc1ncnc2c1ncn2[C@H]1C[C@@H]2OP(=O)(O)OC[C@H]3O[C@@H](n4cnc5c(O)ncnc54)C[C@@H]3OP(=O)(O)OC[C@H]2O1 | 9.9 | 11.6 | 91 | Stable | inactive | metabolised at 2 h, 7 ug [12]: < 40%; half-life at 7 ug [9]: 5.7 min |
| Nc1ncnc2c1ncn2[C@@H]1O[C@@H]2COP(=O)(O)O[C@H]3C[C@H](n4cnc5c(O)ncnc54)O[C@@H]3COP(=O)(O)O[C@H]2[C@H]1F | 3.6 | 9.1 | 99 | – | inactive | – |
| Nc1ncnc2c1ncn2[C@@H]1O[C@@H]2COP(=O)(O)O[C@@H]3[C@H](O)[C@@H](COP(=O)(O)O[C@@H]1[C@@H]2O)O[C@H]3n1cnc2c(O)ncnc21 | – | – | 95 | – | inactive | – |
| Cc1ccc2c(=O)c3cccc(CC(=O)O)c3oc2c1C | – | – | – | – | – | Activity [13]: inactive |
| Nc1ncnc2c1ncn2[C@H]1C[C@@H]2OP(=O)(O)OC[C@H]3O[C@@H](n4cnc5c(O)ncnc54)[C@H](F)[C@@H]3OP(=O)(O)OC[C@H]2O1 | 2.8 | 5 | 93 | Stable | inactive | – |
| Nc1ncnc2c1ncn2[C@H]1C[C@@H]2OP(=O)(S)OC[C@H]3O[C@@H](n4cnc5c(O)ncnc54)[C@H](F)[C@@H]3OP(=O)(S)OC[C@H]2O1 (stereo partly specified) | 4.7 | 2.2 | 83 | Stable | inactive | Stabilty [10]: Stable |
| Nc1ncnc2c1ncn2[C@@H]1O[C@@H]2COP(=O)(O)O[C@@H]3[C@H](O)[C@@H](COP(=O)(O)O[C@H]2[C@H]1O)O[C@H]3n1cnc2c(=O)[nH]cnc21 | – | 6.1 | 85 | – | inactive | half-life at 7 ug [9]: 7.1 min |
| Nc1ncnc2c1ncn2[C@@H]1O[C@@H]2COP(=O)(O)O[C@H]3[C@@H](O)[C@H](n4cnc5c(O)ncnc54)O[C@@H]3COP(=O)(O)O[C@@H]1[C@@H]2O | – | – | 85 | – | inactive | – |
